Key:
Lung [1] = assay: Drug uptake in Sprague-Dawley rat lung at 0.15 nmol, iv pretreated with unlabeled (R)-PK11195 by PET scanning; type: ADME, organism-based; conditions: in vivo
How it was run: (§1)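 Male Sprague-Dawley rats (6–8 weeks old), isoflurane-anesthetized, prone. ROIs on lung, heart, kidney, liver, small intestine and cardiac blood pool. Uptake decay-corrected to injection time and expressed as SUV (body-weight normalized). n = 4, mean ± SD.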

Heart [2] = assay: Drug uptake in Sprague-Dawley rat heart at 0.15 nmol, iv pretreated with unlabeled (R)-PK11195 by PET scanning; type: ADME, organism-based; conditions: in vivo
How it was run: (§2)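 Isoflurane-anesthetized Sprague-Dawley rats underwent 30-min PET after iv [11C]radioligand, with unlabeled blocker given iv 1 min before tracer. Blockers were (R)-PK11195 at 3.0 mg/kg or AC-5216 at 1.0 mg/kg in 300 μL saline with 10% ethanol and 5% polysorbate 80. Regional uptake was decay-corrected SUV (n = 4).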

Lung [3] = assay: Drug uptake in Sprague-Dawley rat lung at 0.15 nmol, iv pretreated with unlabeled AC-5216 by PET scanning; type: ADME, organism-based; conditions: in vivo; how it was run: as §1
Heart [4] = assay: Drug uptake in Sprague-Dawley rat heart at 0.15 nmol, iv pretreated with unlabeled AC-5216 by PET scanning; type: ADME, organism-based; conditions: in vivo; how it was run: as §2
Kidney [5] = assay: Drug uptake in Sprague-Dawley rat kidney at 0.15 nmol, iv pretreated with unlabeled AC-5216 by PET scanning; type: ADME, organism-based; conditions: in vivo; how it was run: as §1
Liver [6] = assay: Drug uptake in Sprague-Dawley rat liver at 0.15 nmol, iv pretreated with unlabeled (R)-PK11195 measured after 27.5 mins by PET scanning relative to control; type: ADME, organism-based; conditions: in vivo
How it was run: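 Male Sprague-Dawley rats, 6-8 weeks old, under isoflurane, prone. An unlabeled TSPO blocking ligand (3.0 mg/kg) was injected 1 min before the iv radioligand (16-18 MBq/200 μL). A liver ROI was decay-corrected and expressed as SUV normalized to injected activity and body weight. The 27.5-min value was compared with unblocked controls; n = 4.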

Liver [7] = assay: Drug uptake in Sprague-Dawley rat liver at 0.15 nmol, iv pretreated with unlabeled AC-5216 measured after 27.5 mins by PET scanning relative to control; type: ADME, organism-based; conditions: in vivo
How it was run: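 Male Sprague-Dawley rats, 6-8 weeks, isoflurane-anesthetized. A blocking TSPO ligand (1.0 mg/kg, in 300 μL saline with 10% ethanol and 5% polysorbate 80) was injected 1 min before iv radioligand (16-18 MBq/200 μL). Liver ROI as decay-corrected SUV (injected activity, body weight), 27.5-min value versus controls; n = 4.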

[8] = Metabolic stability in Sprague-Dawley rat lung assessed as unchanged compound at 0.32 nmol, iv after 30 mins by analytical radio- HPLC; type: ADME, organism-based; conditions: read-out: Stability
[9] = Metabolic stability in Sprague-Dawley rat kidney assessed as unchanged compound at 0.32 nmol, iv after 30 mins by analytical radio- HPLC; type: ADME, organism-based; conditions: read-out: Stability
How it was run: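 Rats (n = 3) given radioligand iv (37 MBq/100 μL, 0.32 nmol) and killed at 30 min. Heart and kidney homogenized in ice-cold MeCN/H2O 4/6, centrifuged 15000 rpm for 1 min at 4 °C. Supernatant run on analytical radio-HPLC (C18, MeCN/H2O 4/6). Percent parent = parent peak area over total peak areas, decay-corrected. Mean ± SD.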

[10] = Metabolic stability in Sprague-Dawley rat plasma assessed as unchanged compound at 0.32 nmol, iv after 30 mins by analytical radio- HPLC; type: ADME, organism-based; conditions: read-out: Stability
Blood [11] = assay: Biodistribution in LPS-treated Sprague-Dawley rat blood at 0.19 nmol, iv by gamma counting; type: ADME, organism-based; conditions: in vivo
How it was run: (§3)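 Male Sprague-Dawley rats were given intratracheal LPS (E. coli O127:B8, 5.0 mg/kg in 50 μL saline) or 50 μL saline vehicle 24 h before tracer. [11C]Radioligand (16 MBq/200 μL, 0.19 nmol) in saline was injected via the tail vein. Rats were killed at 30 min (n = 4 per group). Tissues were weighed and gamma-counted, expressed as decay-corrected %ID/g.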

Brain [12] = assay: Biodistribution in LPS-treated Sprague-Dawley rat brain at 0.19 nmol, iv by gamma counting; type: ADME, organism-based; conditions: in vivo; how it was run: as §3
Kidney [13] = assay: Biodistribution in LPS-treated Sprague-Dawley rat kidney at 0.19 nmol, iv by gamma counting; type: ADME, organism-based; conditions: in vivo; how it was run: as §3
Spleen = assay: Biodistribution in LPS-treated Sprague-Dawley rat spleen at 0.19 nmol, iv by gamma counting; type: ADME, organism-based; conditions: in vivo; how it was run: as §3
Pancreas [14] = assay: Biodistribution in LPS-treated Sprague-Dawley rat pancreas at 0.19 nmol, iv by gamma counting; type: ADME, organism-based; conditions: in vivo; how it was run: as §3
Adrenal = assay: Biodistribution in LPS-treated Sprague-Dawley rat adrenal at 0.19 nmol, iv by gamma counting; type: ADME, organism-based, Adrenal tissue; conditions: in vivo; how it was run: as §3
Brain [15] = assay: Biodistribution in Sprague-Dawley rat brain at 0.19 nmol, iv by gamma counting; type: ADME, organism-based; conditions: in vivo; how it was run: as §3
Lung [16] = assay: Biodistribution in Sprague-Dawley rat lung at 0.19 nmol, iv by gamma counting; type: ADME, organism-based; conditions: in vivo; how it was run: as §3
Heart [17] = assay: Biodistribution in Sprague-Dawley rat heart at 0.19 nmol, iv by gamma counting; type: ADME, organism-based; conditions: in vivo; how it was run: as §3
Liver [18] = assay: Biodistribution in Sprague-Dawley rat liver at 0.19 nmol, iv by gamma counting; type: ADME, organism-based; conditions: in vivo; how it was run: as §3
Kidney [19] = assay: Biodistribution in Sprague-Dawley rat kidney at 0.19 nmol, iv by gamma counting; type: ADME, organism-based; conditions: in vivo; how it was run: as §3
Pancreas [20] = assay: Biodistribution in Sprague-Dawley rat pancreas at 0.19 nmol, iv by gamma counting; type: ADME, organism-based; conditions: in vivo; how it was run: as §3
Muscle tissue = assay: Biodistribution in Sprague-Dawley rat muscle at 0.19 nmol, iv by gamma counting; type: ADME, organism-based; conditions: in vivo; how it was run: as §3
Blood [21] = assay: Drug uptake in Sprague-Dawley rat cardiac blood pool at 0.15 nmol, iv after 27.5 mins by PET scanning; type: ADME, organism-based; conditions: in vivo
How it was run: (§4)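 Isoflurane-anesthetized male Sprague-Dawley rats lay prone and received an iv bolus of [11C]radioligand in 200 μL. 3D list-mode emission scans ran 30 min from injection. Regions of interest were drawn on the organs and cardiac blood pool. Uptake was decay-corrected to injection time and expressed as SUV (normalized to injected radioactivity and body weight). Values are mean of n = 4.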

Liver [22] = assay: Drug uptake in Sprague-Dawley rat liver at 0.15 nmol, iv after 27.5 mins by PET scanning; type: ADME, organism-based; conditions: in vivo; how it was run: as §1
Heart [23] = assay: Drug uptake in Sprague-Dawley rat heart at 0.15 nmol, iv up to 30 mins by PET scanning; type: ADME, organism-based; conditions: in vivo, 0.5 h; how it was run: as §4
Kidney [24] = assay: Drug uptake in Sprague-Dawley rat kidney at 0.15 nmol, iv up to 30 mins by PET scanning; type: ADME, organism-based; conditions: in vivo, 0.5 h; how it was run: as §1
Liver [25] = assay: Drug uptake in Sprague-Dawley rat liver at 0.15 nmol, iv up to 30 mins by PET scanning; type: ADME, organism-based; conditions: in vivo, 0.5 h; how it was run: as §1
Blood [26] = assay: Drug uptake in Sprague-Dawley rat cardiac blood pool at 0.15 nmol, iv up to 30 mins by PET scanning; type: ADME, organism-based; conditions: in vivo, 0.5 h; how it was run: as §4
Lung [27] = assay: Drug uptake in Sprague-Dawley rat lung at 0.15 nmol, iv after 2 mins by PET scanning; type: ADME, organism-based; conditions: in vivo; how it was run: as §1
Heart [28] = assay: Drug uptake in Sprague-Dawley rat heart at 0.15 nmol, iv after 2 mins by PET scanning; type: ADME, organism-based; conditions: in vivo; how it was run: as §4
Kidney [29] = assay: Drug uptake in Sprague-Dawley rat kidney at 0.15 nmol, iv after 2 mins by PET scanning; type: ADME, organism-based; conditions: in vivo; how it was run: as §1
Lung [30] = assay: Drug uptake in Sprague-Dawley rat lung at 0.15 nmol, iv after 27.5 mins by PET scanning; type: ADME, organism-based; conditions: in vivo; how it was run: as §1
Heart [31] = assay: Drug uptake in Sprague-Dawley rat heart at 0.15 nmol, iv after 27.5 mins by PET scanning; type: ADME, organism-based; conditions: in vivo; how it was run: as §4

For `CCN(Cc1ccncc1)C(=O)Cn1c(=O)n([11CH3])c2cnc(-c3ccccc3)nc21`, which Drug uptake (Lung [1]) is on record?
Its Drug uptake is “Not Active”.

And the Drug uptake (Heart [2])?
Its Drug uptake is “Not Active”.

And the Drug uptake (Lung [3])?
Its Drug uptake is “Not Active”.

What about the Drug uptake (Heart [4]) of the same compound?
The Drug uptake was “Not Active”.

And the Drug uptake (Kidney [5])?
Its Drug uptake is “Not Active”.

And the “fold change (FC)” value (Liver [6])?
The value was 1.5.

And the “fold change (FC)” value (Liver [7])?
The value was 1.5.

What about the remaining at 0.5 h [8] of the same compound?
The remaining at 0.5 h was 92.1%.

And the remaining at 0.5 h [9]?
The remaining at 0.5 h was 94.7%.

What about the remaining at 0.5 h [10] of the same compound?
The remaining at 0.5 h was 23.4%.

What about the Drug uptake (Blood [11]) of the same compound?
The Drug uptake was 0.08 % ID/g.

What about the Drug uptake (Brain [12]) of the same compound?
Its Drug uptake is 0.02 % ID/g.

And the Drug uptake (Kidney [13])?
The Drug uptake was 1.97 % ID/g.

What about the Drug uptake (Spleen) of the same compound?
The Drug uptake was 1.88 % ID/g.

And the Drug uptake (Pancreas [14])?
Its Drug uptake is 0.37 % ID/g.

What about the Drug uptake (Adrenal) of the same compound?
The Drug uptake was 5.27 % ID/g.

What about the Drug uptake (Brain [15]) of the same compound?
The Drug uptake was 0.02 % ID/g.

And the Drug uptake (Lung [16])?
Its Drug uptake is 1.65 % ID/g.

What about the Drug uptake (Heart [17]) of the same compound?
The Drug uptake was 2.1 % ID/g.

And the Drug uptake (Liver [18])?
The Drug uptake was 0.53 % ID/g.

What about the Drug uptake (Kidney [19]) of the same compound?
The Drug uptake was 1.78 % ID/g.

And the Drug uptake (Pancreas [20])?
Its Drug uptake is 0.38 % ID/g.

What about the Drug uptake (Muscle tissue) of the same compound?
The Drug uptake was 0.11 % ID/g.

What about the SUV (Blood [21]) of the same compound?
The SUV was 0.4.

And the SUV (Liver [22])?
Its SUV is 0.5.

And the Drug uptake (Heart [23])?
Its Drug uptake is “Active”.

What about the Drug uptake (Kidney [24]) of the same compound?
Its Drug uptake is “Active”.

And the Drug uptake (Liver [25])?
Its Drug uptake is “Active”.

What about the Drug uptake (Blood [26]) of the same compound?
Its Drug uptake is “Active”.

And the SUV (Lung [27])?
Its SUV is 3.4.

What about the SUV (Heart [28]) of the same compound?
The SUV was 4.6.

What about the SUV (Kidney [29]) of the same compound?
Its SUV is 3.3.

And the SUV (Lung [30])?
The SUV was 0.5.

And the SUV (Heart [31])?
Its SUV is 0.9.
